Active and inactive are the calls of the source. The calls are words filed in the database; no cut-off is given here.
Assays:
Interstitial collagenase = target: T1, Interstitial collagenase (Homo sapiens, UniProt P03956); assay: Inhibition of MMP-1 (unknown origin) using Mca-Lys-Pro-Leu-Gly-Leu-Dap(Dnp)-Ala-Arg-NH2 as substrate after 4 hrs by fluorometric assay
T1 sequence (P03956 whole entry): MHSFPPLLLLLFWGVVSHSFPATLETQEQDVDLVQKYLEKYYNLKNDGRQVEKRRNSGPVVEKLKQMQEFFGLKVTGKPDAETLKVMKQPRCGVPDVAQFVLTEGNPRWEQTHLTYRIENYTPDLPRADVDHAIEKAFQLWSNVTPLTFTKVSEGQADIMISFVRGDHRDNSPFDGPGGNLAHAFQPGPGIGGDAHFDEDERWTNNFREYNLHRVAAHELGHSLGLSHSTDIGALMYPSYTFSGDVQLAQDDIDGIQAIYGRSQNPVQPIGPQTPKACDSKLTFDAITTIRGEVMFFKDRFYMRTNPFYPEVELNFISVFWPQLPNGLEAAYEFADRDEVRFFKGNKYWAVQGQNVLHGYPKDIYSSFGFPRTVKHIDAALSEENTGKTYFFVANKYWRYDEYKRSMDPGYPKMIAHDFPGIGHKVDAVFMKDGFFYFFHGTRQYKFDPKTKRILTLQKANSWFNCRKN
Procedure, shortened: (§1)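 Fluorogenic substrate added at 2 μM final. Fluorescence (ex 325/em 395 nm) read every 15 s for 20 min. Run in triplicate. IC50 from vi/v0 = 1/(1 + [I]/IC50); Ki also derived.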

[1] = target: Matrix metalloproteinase-14 (Homo sapiens, UniProt P50281); assay: Inhibition of human recombinant MMP-14 catalytic domain using Mca-Lys-Pro-Leu-Gly-Leu-Dap(Dnp)-Ala-Arg-NH2 as substrate after 4 hrs by fluorometric assay; procedure, shortened: as §1
Albumin = Albumin (Homo sapiens, UniProt P02768); assay: Binding affinity to human serum albumin by 19F NMR titration assay; assay type: ADME
Procedure, shortened: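 19F NMR at 310.0 K; ligand at 1.0 mM final (dissolved in DMSO, brought to volume with PBS pH 7.4 containing 10% D2O), TFA as chemical-shift reference. Fatty-acid-free human serum albumin added stepwise (0.36 mM aliquots in PBS or solid) up to protein:ligand 3:1; scans raised from 64 to 16 384 along the titration.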

Collagenase 3 = Collagenase 3 (Homo sapiens, UniProt P45452); assay: Inhibition of MMP-13 (unknown origin) using Mca-Lys-Pro-Leu-Gly-Leu-Dap(Dnp)-Ala-Arg-NH2 as substrate after 4 hrs by fluorometric assay; procedure, shortened: as §1
Stromelysin-1 = Stromelysin-1 (Homo sapiens, UniProt P08254); assay: Inhibition of MMP-3 (unknown origin) using Mca-Arg-Pro-Lys-Pro-Val-Glu-Nva-Trp-Arg-Lys-(Dnp)-NH2 as substrate after 4 hrs by fluorometric assay; procedure, shortened: as §1
[2] = target: Matrix metalloproteinase-9 (Homo sapiens, UniProt P14780); assay: Inhibition of MMP-9 (unknown origin) using Mca-Lys-Pro-Leu-Gly-Leu-Dap(Dnp)-Ala-Arg-NH2 as substrate after 4 hrs by fluorometric assay; procedure, shortened: as §1
[3] = target: 72 kDa type IV collagenase (Homo sapiens, UniProt P08253); assay: Inhibition of MMP-2 (unknown origin) using Mca-Lys-Pro-Leu-Gly-Leu-Dap(Dnp)-Ala-Arg-NH2 as substrate after 4 hrs by fluorometric assay; procedure, shortened: as §1
[4] = target: Macrophage metalloelastase (Homo sapiens, UniProt P39900); assay: Inhibition of MMP-12 (unknown origin) using Mca-Lys-Pro-Leu-Gly-Leu-Dap(Dnp)-Ala-Arg-NH2 as substrate after 4 hrs by fluorometric assay; procedure, shortened: as §1
[5] = Drug uptake in tumor in CD1 nude mouse xenografted with human U87MG cells at 7.4 MBq after 100 mins by PET imaging analysis; assay type: ADME, Neoplasm, U-87MG ATCC; conditions: in vivo
[6] = Drug uptake in tumor in […] CD1 nude mouse xenografted with human U87MG cells after 100 mins by PET imaging analysis; assay type: ADME, organism-based, Neoplasm, U-87MG ATCC; conditions: in vivo
Liver [7] = assay: Biodistribution in CD1 nude mouse liver at 7.4 MBq, iv after 10 mins by PET imaging analysis; assay type: ADME, organism-based; conditions: in vivo
Procedure, shortened: (§2)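 Healthy CD1 nude mice, 6–8 weeks old (n = 2–3 per tracer), under isoflurane anesthesia. Tracer given by tail-vein catheter, ~7.4 MBq in 0.15–0.30 mL PBS. Dynamic PET from injection to 2.5 h. Organ ROIs drawn and counts calibrated against an [18F]fluoride phantom. Uptake decay-corrected and expressed as %ID/g.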

Liver [8] = assay: Biodistribution in CD1 nude mouse liver at 7.4 MBq, iv after 45 mins by PET imaging analysis; assay type: ADME, organism-based; conditions: in vivo, 0.75 h
Procedure, shortened: (§3)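 Healthy CD1 nude mice, 6–8 weeks, 2–3 per tracer, anesthetized with isoflurane. Tail-vein injection via catheter in PBS, with residual syringe dose checked. Dynamic PET from injection to 2.5 h, 3D EM reconstruction, no attenuation or scatter correction, phantom-calibrated. Manual ROIs on organs; decay-corrected uptake expressed as % ID/g.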

[9] = Drug uptake in small tumor in CD1 nude mouse xenografted with human U87MG cells assessed as uniform distribution at 7.4 MBq after 100 mins by PET imaging analysis; assay type: ADME, Neoplasm, U-87MG ATCC; conditions: in vivo
Mus musculus [10] = assay: Biodistribution in CD1 nude mouse small intestine at 7.4 MBq, iv after 10 mins by PET imaging analysis; assay type: ADME, organism-based; conditions: in vivo; procedure, shortened: as §2
[11] = Drug uptake in large tumor in CD1 nude mouse xenografted with human U87MG cells assessed as accumulation within the rim at 7.4 MBq after 100 mins by PET imaging analysis; assay type: ADME, Neoplasm, U-87MG ATCC; conditions: in vivo
[12] = Drug uptake in tumor in […] CD1 nude mouse xenografted with human U87MG cells after 10 mins by PET imaging analysis; assay type: ADME, organism-based, Neoplasm, U-87MG ATCC; conditions: read-out: Drug uptake
Mus musculus [13] = assay: Biodistribution in CD1 nude mouse small intestine at 7.4 MBq, iv after 140 mins by PET imaging analysis; assay type: ADME, organism-based; conditions: in vivo; procedure, shortened: as §3
[14] = Drug uptake in large tumor in CD1 nude mouse xenografted with human U87MG cells assessed as accumulation within the rim at 7.4 MBq after 45 mins by PET imaging analysis; assay type: ADME, Neoplasm, U-87MG ATCC; conditions: in vivo, 0.75 h
[15] = Drug uptake in small tumor in CD1 nude mouse xenografted with human U87MG cells assessed as uniform distribution at 7.4 MBq after 45 mins by PET imaging analysis; assay type: ADME, Neoplasm, U-87MG ATCC; conditions: in vivo, 0.75 h
[16] = Drug uptake in tumor in CD1 nude mouse xenografted with human U87MG cells at 7.4 MBq after 45 mins by PET imaging analysis; assay type: ADME, Neoplasm, U-87MG ATCC; conditions: in vivo, 0.75 h
Mus musculus [17] = assay: In vivo binding affinity to MMP-9 in human U87MG tumor xenografted in mouse assessed as MMP-9 level after 12 hrs by PET scanning followed by gelatin zymography; assay type: functional, organism-based; conditions: tested as the 18F-labelled form
Procedure, shortened: (§4)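 Xenograft tumors excised within 12 h after PET, frozen at −80 °C, ground, and lysed in 1% Triton X-100. Supernatant run on 10% SDS-PAGE containing 0.1% gelatin. Gel renatured in 2.5% Triton X-100, then developed 24 h at 37 °C in 50 mM Tris-HCl pH 7.4, 10 mM CaCl2, 0.5 μM ZnCl2, and stained with Coomassie. MMP-2 read at 72 kDa, MMP-9 at 92 kDa.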

Mus musculus [18] = assay: In vivo binding affinity to MMP-2 in human U87MG tumor xenografted in mouse assessed as MMP-2 level after 12 hrs by PET scanning followed by gelatin zymography; assay type: functional, organism-based; conditions: tested as the 18F-labelled form; procedure, shortened: as §4
Mus musculus [19] = assay: In vivo inhibition of MMP in CD1 nude mouse xenografted with human U87MG cells at 7.4 MBq after 100 mins by PET imaging analysis in presence of ilomastat; assay type: functional, organism-based; parameters: dose or concentration left out as unconfirmed; conditions: U-87MG ATCC, tested as the 18F-labelled form
Procedure, shortened: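 U-87 MG xenografted female CD1 nude mice received ilomastat i.p. at 40–160 mg/kg, 30 min before iv tracer (~7.4 MBq). Static 30-min PET acquired 100 min post-injection. %ID/g measured over whole tumor, rim and core.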

72 kDa type IV collagenase, sequence (P08253 whole entry): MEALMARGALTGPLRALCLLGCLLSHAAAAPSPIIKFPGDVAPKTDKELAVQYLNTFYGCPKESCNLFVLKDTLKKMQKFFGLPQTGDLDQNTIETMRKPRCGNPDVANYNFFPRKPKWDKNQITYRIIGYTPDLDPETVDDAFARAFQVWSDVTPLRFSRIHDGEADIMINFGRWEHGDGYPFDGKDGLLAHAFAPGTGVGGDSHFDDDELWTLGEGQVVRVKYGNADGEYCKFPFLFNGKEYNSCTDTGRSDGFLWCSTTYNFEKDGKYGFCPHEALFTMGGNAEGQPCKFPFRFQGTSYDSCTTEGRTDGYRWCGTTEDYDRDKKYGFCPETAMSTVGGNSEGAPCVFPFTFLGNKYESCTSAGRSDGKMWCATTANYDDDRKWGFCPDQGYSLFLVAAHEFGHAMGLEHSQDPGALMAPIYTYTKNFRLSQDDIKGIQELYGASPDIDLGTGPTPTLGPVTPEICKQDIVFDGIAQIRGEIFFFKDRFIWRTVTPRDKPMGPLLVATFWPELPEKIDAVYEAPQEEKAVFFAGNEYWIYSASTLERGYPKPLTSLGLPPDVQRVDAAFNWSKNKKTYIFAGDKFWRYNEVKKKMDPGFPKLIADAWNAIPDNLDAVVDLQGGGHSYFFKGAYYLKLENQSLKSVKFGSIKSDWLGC
Macrophage metalloelastase, sequence (P39900 whole entry): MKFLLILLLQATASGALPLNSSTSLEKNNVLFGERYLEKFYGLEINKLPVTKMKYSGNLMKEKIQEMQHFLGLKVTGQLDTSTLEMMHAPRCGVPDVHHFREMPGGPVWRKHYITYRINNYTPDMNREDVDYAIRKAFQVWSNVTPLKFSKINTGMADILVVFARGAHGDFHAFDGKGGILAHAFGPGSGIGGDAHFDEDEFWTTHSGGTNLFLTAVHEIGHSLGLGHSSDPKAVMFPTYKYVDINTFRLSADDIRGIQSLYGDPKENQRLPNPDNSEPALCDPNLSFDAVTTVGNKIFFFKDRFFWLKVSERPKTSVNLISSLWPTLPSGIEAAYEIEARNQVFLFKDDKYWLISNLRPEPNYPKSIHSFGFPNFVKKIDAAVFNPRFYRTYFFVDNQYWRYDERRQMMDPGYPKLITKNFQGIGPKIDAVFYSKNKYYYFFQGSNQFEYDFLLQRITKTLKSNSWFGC
Stromelysin-1, sequence (P08254 whole entry): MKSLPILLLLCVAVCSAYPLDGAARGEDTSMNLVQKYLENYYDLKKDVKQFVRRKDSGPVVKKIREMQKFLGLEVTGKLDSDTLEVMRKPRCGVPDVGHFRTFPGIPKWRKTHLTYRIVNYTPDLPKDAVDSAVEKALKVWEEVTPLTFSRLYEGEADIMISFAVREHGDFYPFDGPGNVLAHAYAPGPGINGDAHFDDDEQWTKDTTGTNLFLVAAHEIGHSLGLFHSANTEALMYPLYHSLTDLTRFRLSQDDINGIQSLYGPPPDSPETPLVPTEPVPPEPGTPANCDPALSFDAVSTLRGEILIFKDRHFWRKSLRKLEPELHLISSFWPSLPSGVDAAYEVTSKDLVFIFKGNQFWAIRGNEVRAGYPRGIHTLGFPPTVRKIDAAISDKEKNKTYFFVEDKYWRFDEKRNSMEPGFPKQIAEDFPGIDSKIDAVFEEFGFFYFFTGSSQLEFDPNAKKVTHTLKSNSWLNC
Matrix metalloproteinase-9, sequence (P14780 whole entry): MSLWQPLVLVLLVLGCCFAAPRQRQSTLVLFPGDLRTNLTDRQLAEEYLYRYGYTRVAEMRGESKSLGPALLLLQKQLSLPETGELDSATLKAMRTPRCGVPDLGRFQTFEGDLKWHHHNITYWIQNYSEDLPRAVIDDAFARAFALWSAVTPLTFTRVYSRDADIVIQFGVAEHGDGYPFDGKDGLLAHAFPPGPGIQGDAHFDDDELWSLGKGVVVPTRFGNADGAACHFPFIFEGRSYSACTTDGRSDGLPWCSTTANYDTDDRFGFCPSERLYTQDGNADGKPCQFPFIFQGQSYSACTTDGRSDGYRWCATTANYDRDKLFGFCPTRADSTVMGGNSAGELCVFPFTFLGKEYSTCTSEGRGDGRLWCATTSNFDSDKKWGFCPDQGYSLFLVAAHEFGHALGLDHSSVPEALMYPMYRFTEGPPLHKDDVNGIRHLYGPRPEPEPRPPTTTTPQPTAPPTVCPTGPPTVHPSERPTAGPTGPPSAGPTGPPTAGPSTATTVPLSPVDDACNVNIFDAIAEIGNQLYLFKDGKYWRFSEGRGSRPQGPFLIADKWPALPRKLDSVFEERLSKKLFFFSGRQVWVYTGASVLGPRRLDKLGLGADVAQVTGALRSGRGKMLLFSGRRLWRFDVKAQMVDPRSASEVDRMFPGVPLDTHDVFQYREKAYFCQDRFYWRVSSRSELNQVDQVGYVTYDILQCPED
Albumin, sequence (P02768 whole entry): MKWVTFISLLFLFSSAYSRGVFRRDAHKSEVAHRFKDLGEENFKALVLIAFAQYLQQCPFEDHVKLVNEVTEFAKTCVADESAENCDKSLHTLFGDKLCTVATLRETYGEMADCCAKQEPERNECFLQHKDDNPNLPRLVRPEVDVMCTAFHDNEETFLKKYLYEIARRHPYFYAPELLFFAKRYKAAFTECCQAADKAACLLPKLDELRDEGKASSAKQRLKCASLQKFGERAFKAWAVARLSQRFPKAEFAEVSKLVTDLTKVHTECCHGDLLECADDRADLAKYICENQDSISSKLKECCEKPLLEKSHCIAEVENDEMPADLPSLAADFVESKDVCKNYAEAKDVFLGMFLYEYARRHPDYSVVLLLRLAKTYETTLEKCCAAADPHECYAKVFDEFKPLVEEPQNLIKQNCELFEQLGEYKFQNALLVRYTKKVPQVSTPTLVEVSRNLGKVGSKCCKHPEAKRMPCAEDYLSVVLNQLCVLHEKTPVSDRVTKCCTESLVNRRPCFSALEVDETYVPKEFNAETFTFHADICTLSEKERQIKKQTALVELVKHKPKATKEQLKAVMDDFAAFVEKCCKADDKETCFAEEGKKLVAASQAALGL

SMILES | IC50 (Interstitial collagenase) [µM] | IC50 [1] [µM] | IC50 (Collagenase 3) [µM] | IC50 (Stromelysin-1) [µM] | IC50 [2] [µM] | IC50 [3] [µM] | IC50 [4] [µM] | Drug uptake (Liver [7]) | Drug uptake (Mus musculus [10]) [% ID/g] | other results
O=C(O)Cc1ccccc1S(=O)(=O)c1ccc(-c2ccc(NC(=O)CF)cc2)cc1 | 6.1 | 4.6 | 0.22 | 6.8 | 1.5 | 0.061 | 0.5 |  |  | Kd (Albumin): 10 µM
O=C(O)Cc1ccccc1S(=O)(=O)c1ccc(-c2ccc(OCC[18F])cc2)cc1 |  |  |  |  |  |  |  | 11.2 % ID/g | 2.5 | Drug uptake [5]: 1.4 % ID/g; Drug uptake [6]: 1.7 % ID/g; Drug uptake (Liver [8]): 8.5 % ID/g; Drug uptake [9]: Active; Drug uptake [11]: Active; tissue uptake at 10 min [12]: 1.1 %ID/g; Drug uptake (Mus musculus [13]): 13.1 % ID/g
O=C(O)Cc1ccccc1S(=O)(=O)c1ccc(-c2ccc(NC(=O)C[18F])cc2)cc1 |  |  |  |  |  |  |  | 11% | 2.4 | Drug uptake (Liver [8]): 6.1 % ID/g; Drug uptake (Mus musculus [13]): 12.4 % ID/g
O=C(O)Cc1ccccc1S(=O)(=O)c1ccc(-c2ccc(F)cc2)cc1 | 11.5 | 4.8 | 0.386 | 67 | 3.6 | 0.23 | 0.4 |  |  | 
CC(C)(C)OC(=O)Cc1ccccc1S(=O)(=O)c1ccc(-c2ccc(OCC[18F])cc2)cc1 |  |  |  |  |  |  |  | 21.6 % ID/g | 4.1 | 
OC[C@H]1OC(O)[C@H]([18F])[C@@H](O)[C@@H]1O (some centres undefined) [FLUDEOXYGLUCOSE F 18] |  |  |  |  |  |  |  |  |  | Drug uptake [14]: Active; Drug uptake [15]: Active; Drug uptake [16]: 4.39 % ID/g
O=C(O)Cc1ccccc1S(=O)(=O)c1ccc(-c2ccc(OCCF)cc2)cc1 | 18.5 | 1.6 | 0.022 | 7.1 | 0.107 | 0.016 | 0.044 |  |  | Kd (Albumin): 140 µM; Activity (Mus musculus [17]): Active; Activity (Mus musculus [18]): Active; inhibition (Mus musculus [19]): Active

Reference: ChEMBL document CHEMBL2321808, “Synthesis and preliminary evaluation in tumor bearing mice of new (18)F-labeled arylsulfone matrix metalloproteinase inhibitors as tracers for positron emission tomography” (J Med Chem, 2013)
